From ChEMBL document CHEMBL4513216, “Probing the Open Global Health Chemical Diversity Library for Multistage-Active Starting Points for Next-Generation Antimalarials” (ACS Infect Dis, 2020) come the findings set out here.

This data set in a line: Toxicity liver stage against HepG2, at 10uM. Format: cell-based. The arrangement: test concentration 10 uM, cell line HepG2-A16-CD81EGFP. The settings on record: human, HepG2-A16-CD81EGFP cells; read-out: INHIBITION
The essentials: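 Uninfected HepG2-A16-CD81EGFP cells, 3 × 10^3 per well, 1536-well, plated on prespotted compound at 10 μM final, parasite-free screening media added to match infected plates; puromycin 10 μM positive, DMSO 0.5% negative; run in parallel with 48 h PbLuc assay at 37 °C, 5% CO2; viability by CellTiter-Glo luminescence, normalized to controls.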
For the molecule `O=C(NC[C@H]1OC[C@@H](NC2CCC(F)(F)CC2)[C@@H]1O)C1CC1`, the cytotoxicity at 10 µM is -1.39%. Under `O=C(O)CCCC(=O)N1CCC(c2noc3cc(F)ccc23)CC1` stands -4.66%; under `Cn1c(C(=O)N2CC[C@@]3(O)CCCC[C@H]3C2)cc2ccccc21`, -46.8%. To `Cc1cccc(-n2ncc3c(=O)n(CCN4CCCCC4)cnc32)c1C` belongs -6.57%; to `C[C@H]1C[C@H]2CN(C(=O)C3=CCCC3)CC[C@H]2O1`, 3.76%; to `O=C(O)c1ccc2[nH]cc(CN3CCOCC3)c2c1`, -9.48%. To `COc1ccc(NC(=O)N2CCCC2c2ccco2)cc1OC` (configuration not stated) belongs -7.07%. Consider `COc1nn(C)c2c1CCCN(C(=O)c1ccccc1)C2`, for which the cytotoxicity at 10 µM is -9.76%.

Regarding `C[C@H]1C[C@H]2CN(C(=O)c3ccncn3)CC[C@H]2O1`, the cytotoxicity at 10 µM is -20.9%. To `Cc1nc([C@@H]2C[C@@H]3CCN(C(=O)c4ccnnc4)C[C@H]3O2)sc1C` belongs 2.68%; to `COc1ccc2c(c1)C1(CCN(Cc3ccncc3)CC1)N(C)CC2`, -14.2%.

Take `CCCn1nccc1C(=O)Nc1nc(C)c(C)s1`: the cytotoxicity at 10 µM is -6.19%.

With `CCn1nc(C)c2nc(C(C)C)nc(NCCCO)c21`, the cytotoxicity at 10 µM amounted to 6.48%. To `Cc1nn(CC(C)C)cc1S(=O)(=O)N(C)Cc1nonc1C` belongs 11.3%; to `COCc1ccc(OC)c(CNC2CCCNC2=O)c1` (configuration not stated), 3.66%. Under `O=C(O)[C@@H]1CCN(C(=O)Cc2ccccn2)[C@@H]1c1ccc(F)cc1` stands 4.22%; under `O[C@H]1CN(Cc2c[nH]nc2-c2ccccc2)CC[C@@]12CCCO2`, 10.3%. Under `CC(C)c1cc(O)nc(C2CCCN2C(=O)C2CC2)n1` (configuration not stated) stands -25.1%; under `Cc1c(C2CCCN(C(=O)c3ccn(C)n3)C2)n2c(nc1=O)CCC2` (configuration not stated), 0.862%. Turning to `COc1ccc(Cl)cc1CN1CC(n2cccn2)C1`, the cytotoxicity at 10 µM is -1.73%.

With `CN(CCSc1nncn1C(C)(C)C)c1ccccc1`, the cytotoxicity at 10 µM came to 24%. For `CNS(=O)(=O)CC1CCCN1c1ccccn1` (configuration not stated), the cytotoxicity at 10 µM stood at 2.83%.

As for `CCNC(=O)c1ccc(NC2CCOC3(CCCCC3)C2)nn1` (configuration not stated), the cytotoxicity at 10 µM was -3%.

With `O=C(NC1CC1)c1ccc(SCc2cscn2)cc1`, the cytotoxicity at 10 µM worked out at 1.26%. To `CC(CNS(N)(=O)=O)Oc1ccc(Cl)cc1` (configuration not stated) belongs -5.37%; to `Cc1cc(OCCC(=O)Nc2cccc(F)c2)nnc1C`, -2.32%. To `CN(C)c1ccc(C(=O)Nc2cnn(Cc3ccccn3)c2)cc1` belongs -8.36%.

As for `CCc1ccc(NC(C(N)=O)c2ccc(F)cc2)cc1` (configuration not stated), the cytotoxicity at 10 µM came out at 2.27%.

Consider `COc1ccc(Cl)cc1CCNC(=O)NCc1cnn(C)c1C`, for which the cytotoxicity at 10 µM came out at 3.87%. Under `O=C(CNC(=O)c1ccccc1Cl)Nc1nccs1` stands -3.09%.

With `CCc1nccn1CC1CCCN1S(=O)(=O)N1CCCOCC1` (configuration not stated), the cytotoxicity at 10 µM is -11.5%. Turning to `CCn1ccnc1S(=O)(=O)Cc1c(C)cc(C)c(C(C)=O)c1C`, the cytotoxicity at 10 µM came to 8.5%. To `CN(C)C(=O)c1cccc(CCNS(C)(=O)=O)c1` belongs -6.46%.

With `CCc1nnc(SC2CCCN(c3cccc(F)c3)C2=O)n1C` (configuration not stated), the cytotoxicity at 10 µM worked out at 7.17%.

For the molecule `O=C(NC1CCCCC1)NC1CCCc2c1cnn2CCO` (configuration not stated), the cytotoxicity at 10 µM worked out at 8.39%.

In the case of `CC(C)CCNC(=O)c1cccnc1Oc1cccnc1`, the cytotoxicity at 10 µM was -0.379%.

As to `COc1ccnc(N2CCN(C(=O)c3cnc(C4CC4)s3)CC2)n1`, the cytotoxicity at 10 µM was -5.35%. Under `Cc1noc(CN(CCc2ccco2)Cc2cccc(C#N)c2)n1` stands 3.04%. To `CC(C)C(=O)N1CCC(NC2CCSCC2)C1` (configuration not stated) belongs -3.54%.

As for `CC(C)(C)NC(=O)Cn1cc(C(N)=O)c(-c2ccccc2)n1`, the cytotoxicity at 10 µM is -12.8%.

Take `CC(NS(=O)(=O)CCc1ccccn1)c1ccccc1Br` (configuration not stated): the cytotoxicity at 10 µM was -4.74%. Under `CCc1nnc2n1CCN(C(=O)C(OC)c1ccccc1)C2` (configuration not stated) stands 3.65%; under `COCCN(Cc1ccccc1)Cc1nc(-c2ccsc2)no1`, 5.6%; under `O=C(Nc1ccccc1Cn1cccn1)N1CCCC(N2CCCC2)C1` (configuration not stated), 5.6%. To `COC(=O)NC1(C(=O)Nc2ccc(-c3cc[nH]n3)cc2)CCCC1` belongs -11.2%. For `CCOCCN1CCN(CC(O)c2ccc(OC)cc2)CC1` (configuration not stated), the cytotoxicity at 10 µM is -2.28%. Under `COc1c(C)cnc(CN2CCCC2c2noc(C)n2)c1C` (configuration not stated) stands -3.75%; under `Cc1cc(CNC(=O)N2CCOC(c3ccccc3Cl)C2)no1` (configuration not stated), 0.658%.

Regarding `CC(C)Cn1ccnc1CNC(=O)N1CCCC1CN1CCOCC1` (configuration not stated), the cytotoxicity at 10 µM is -6.29%. Take `Cc1cc(C2CCCN2S(=O)(=O)c2cnn(C)c2)on1` (configuration not stated): the cytotoxicity at 10 µM was -5.22%. Turning to `CCc1nc(C2CCCN2c2ncc(C(F)(F)F)cc2Cl)no1` (configuration not stated), the cytotoxicity at 10 µM came out at 5.64%. Under `COC(=O)CNC(=O)C1(NC(=O)c2ccc3[nH]ncc3c2)CCCC1` stands -2.23%; under `CC(O)CN1CCN(C(=O)c2cn(-c3ccccc3Cl)nn2)CC1` (configuration not stated), 0.361%; under `O=C(O)c1csc(S(=O)(=O)N2CCCc3ccc(F)cc32)c1`, 16.6%. For `CC(O)CC(C)(C)CNC(=O)NCc1cccc(-n2cncn2)c1` (configuration not stated), the cytotoxicity at 10 µM was -4.79%.

On to `CS(=O)(=O)c1ccc(OCCNCc2ccc(F)cc2F)cc1`, for which the cytotoxicity at 10 µM was -8.25%. As to `O=C(Nc1ccccc1)N1CC(C(=O)N2CCCC2)C2(CCOCC2)C1` (configuration not stated), the cytotoxicity at 10 µM was -82.4%. Under `COCCNS(=O)(=O)c1cccc2c1CN(C(=O)c1ccoc1)CC2` stands -3.88%; under `COc1ccc(OCc2cc(C(=O)N3CCCCO3)n[nH]2)c(Cl)c1`, 8.15%; under `Cc1cncc(C(=O)N2CCNCC2C(=O)NCc2ccncc2)c1` (configuration not stated), -4%. As to `O=C(Nc1cnc2n1CCCC2)c1cccc(OCC(F)(F)F)c1`, the cytotoxicity at 10 µM was -0.651%. Under `CCc1cc(NC2CCOCC2)n2nc(C)c(C)c2n1` stands 0.551%; under `CCNc1ccnc(NC2CCN(CC(N)=O)CC2)n1`, -15.7%. To `CNc1ncc(CN(C)c2nc(C)c3ccc(S(C)(=O)=O)cc3n2)cn1` belongs -3.66%; to `Cc1cc(=O)c2ccccc2n1CC1CCCN(C)C1` (configuration not stated), -5.82%; to `CC(C)Cc1cc(C(=O)NCC(c2ccc(F)cc2)N(C)C)n(C)n1` (configuration not stated), -3.97%. Under `COc1cccn(CC(=O)N2CCC3(CCNCC3)C2)c1=O` stands -11.4%; under `CCCc1cc(C(=O)N(Cc2cccnc2)C2CCCCC2)[nH]n1`, -11.2%.

Regarding `COc1ccc2c(c1)OCC(C(=O)NCc1ncc3c(n1)CCC3)C2` (configuration not stated), the cytotoxicity at 10 µM was 2.15%.

Take `O=C(CC[C@@H]1CCCN2CCCC[C@H]12)N1CCC(c2nnc[nH]2)CC1`: the cytotoxicity at 10 µM was 2.61%. To `CC(=O)N1CCCCC1c1ncnn1-c1ccc2nc(C)sc2c1` (configuration not stated) belongs -12%; to `Cc1ccc2cc(C3(O)CCN(C(=O)CN4CCCC4)CC3)ccc2n1`, 2.57%; to `COc1ccc(C2CC(=O)Nc3c2cnn3C2CCCC2)cc1` (configuration not stated), -9.41%. To `CN(Cc1ccsc1)C(=O)c1cc2c([nH]c1=O)CCC2` belongs -12.4%; to `COC1CCN(C(=O)CCn2cccn2)CC1`, -13.4%.

With `Cc1nc(C)n(CC2CCCN2CCCc2nc3ccccc3o2)n1` (configuration not stated), the cytotoxicity at 10 µM was -8.58%. To `Cn1cnc(S(=O)(=O)NCCCN2CCCC2)c1Cl` belongs -11.6%. For the molecule `Cc1csc(N2CCN(C(=O)C3(C#N)CCCC3)CC2)n1`, the cytotoxicity at 10 µM is -12.6%. In the case of `CN(Cc1ccccc1)C(=O)CN1CCOC(Cn2cncn2)C1` (configuration not stated), the cytotoxicity at 10 µM is -3.66%. With `CCNC(=O)NC(=O)CNc1cc(C#N)ccc1OCC`, the cytotoxicity at 10 µM was -19.7%.

Turning to `CN(Cc1ccc(O)cc1)C(=O)NCc1nnc2n1CCCCC2`, the cytotoxicity at 10 µM is -11.1%. To `COc1ccc(-c2nc(CN3CCc4cnc(C)nc4C3)no2)cc1` belongs -7.1%; to `CCn1cnnc1CNC(=O)NC(c1cccs1)C1CCCC1` (configuration not stated), -11.2%.

In the case of `Cc1cnc(CN(C)C2CCN(CCCc3ccccc3)C2)o1` (configuration not stated), the cytotoxicity at 10 µM is -4.02%. As to `Cc1noc(C)c1CN(C)C(=O)c1ccc(C(F)(F)F)nc1`, the cytotoxicity at 10 µM was -10%. To `Cc1nc(C2CCCN2CC(=O)Nc2cc(C(C)(C)C)nn2C)no1` (configuration not stated) belongs -10.9%; to `O=C(NCCCn1nc2ccccn2c1=O)NCc1ccccc1`, -16.1%; to `CCN1C[C@H]2[C@@H](C1)N(C(=O)Cc1ccsc1)CC[C@H]2OC`, 6.8%. To `O=C(C1=CCCC1)N1CCC[C@]2(C[C@@H](OCc3ccncc3)CO2)C1` belongs -6.5%; to `Fc1cccc(N2CCCC3(CN(Cc4ccccn4)CCO3)C2)c1` (configuration not stated), 2.29%.

On to `CCN1CCN(C)C(=O)C12CCN(Cc1ccsc1)CC2`, for which the cytotoxicity at 10 µM worked out at 1.14%. Under `CN(C)C(=O)N1C[C@H]2CCC[C@@]2(COc2ccccn2)C1` stands 3.24%; under `CN1[C@@H](C(=O)NCC2CC2)C[C@@H]2CN(Cc3ccsc3)C[C@@H]21`, -4.04%; under `Cc1occc1C(=O)N1CCC[C@]2(C[C@@H](OCc3ccncc3)CO2)C1`, -6.25%. Under `CSc1ncc(C(=O)N2C[C@@H]3CC[C@H]2CN(S(=O)(=O)N(C)C)C3)cn1` stands 0.0773%; under `COC(=O)Cn1c(=O)[nH]c2cn(-c3cccc(C)c3)c(=O)n21`, 5.42%; under `Cn1cccc1C(=O)N1C[C@@H]2CC[C@H]1CN(Cc1cscn1)C2`, 2.9%.
